# Test results reported in ChEMBL document CHEMBL1138216, “Design and synthesis of novel derivatives of the muscarinic agonist tetra(ethylene glycol)(3-methoxy-1,2,5-thiadiazol-4-yl) [3-(1-methyl-1,2,5,6-tetrahydropyrid-3-yl)-1,2,5-thiadiazol-4-yl] ether (CDD-0304): effects of structural modifications on the binding and activity at muscarinic receptor …” (J Med Chem, 2006).
# Activity calls are given as the source filed them. No cut-off for these calls is given here.
# How the values were obtained:
# [1] = target: T1, Muscarinic acetylcholine receptor M1 (Homo sapiens, UniProt P11229); assay: Inhibition of [3H](R)-QNB binding to human M1 receptor expressed in A9 L cells; format: cell-based, A9L
# T1 sequence (P11229 whole entry): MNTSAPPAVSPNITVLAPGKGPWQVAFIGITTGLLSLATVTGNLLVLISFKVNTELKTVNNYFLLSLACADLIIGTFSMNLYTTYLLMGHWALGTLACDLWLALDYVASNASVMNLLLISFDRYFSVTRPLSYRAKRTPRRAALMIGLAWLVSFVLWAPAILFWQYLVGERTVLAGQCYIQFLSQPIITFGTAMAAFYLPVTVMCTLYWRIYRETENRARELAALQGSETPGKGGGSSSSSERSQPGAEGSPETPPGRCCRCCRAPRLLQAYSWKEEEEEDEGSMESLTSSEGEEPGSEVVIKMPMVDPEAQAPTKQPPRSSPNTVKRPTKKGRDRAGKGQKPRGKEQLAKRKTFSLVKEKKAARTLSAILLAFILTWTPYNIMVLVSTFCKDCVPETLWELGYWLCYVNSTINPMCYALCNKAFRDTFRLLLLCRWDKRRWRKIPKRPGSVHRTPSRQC
# [2] = target: T2, Muscarinic acetylcholine receptor M2 (Homo sapiens, UniProt P08172); assay: Inhibition of [3H](R)-QNB binding to human M2 receptor expressed in A9 L cells; format: cell-based, A9L
# T2 sequence (P08172 whole entry): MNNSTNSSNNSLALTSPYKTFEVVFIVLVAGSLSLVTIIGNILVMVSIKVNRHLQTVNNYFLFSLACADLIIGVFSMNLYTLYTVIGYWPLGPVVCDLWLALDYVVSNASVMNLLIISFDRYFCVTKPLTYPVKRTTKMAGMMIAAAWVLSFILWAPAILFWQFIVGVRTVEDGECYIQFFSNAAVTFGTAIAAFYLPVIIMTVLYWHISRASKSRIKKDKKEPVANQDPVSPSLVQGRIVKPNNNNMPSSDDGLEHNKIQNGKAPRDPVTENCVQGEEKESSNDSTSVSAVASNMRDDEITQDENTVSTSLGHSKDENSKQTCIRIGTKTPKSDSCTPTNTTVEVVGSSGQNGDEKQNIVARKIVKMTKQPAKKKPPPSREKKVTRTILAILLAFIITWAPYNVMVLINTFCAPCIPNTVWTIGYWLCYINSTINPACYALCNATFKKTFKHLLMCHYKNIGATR
# Summary of the method: (§1)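 Membranes from A9 L cells expressing the receptor; 0.1 nM [3H]-(R)-QNB with 14 concentrations of test ligand (0.01 nM to 3 mM) in 25 mM sodium phosphate pH 7.4, 5 mM MgCl2, 2 h room temperature; nonspecific binding with 1000-fold excess unlabeled (R)-QNB.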
# [3] = target: T3, Muscarinic acetylcholine receptor M3 (Homo sapiens, UniProt P20309); assay: Inhibition of [3H](R)-QNB binding to human M3 receptor expressed in A9 L cells; format: cell-based, A9L
# Target sequence in this assay (P20309 whole entry): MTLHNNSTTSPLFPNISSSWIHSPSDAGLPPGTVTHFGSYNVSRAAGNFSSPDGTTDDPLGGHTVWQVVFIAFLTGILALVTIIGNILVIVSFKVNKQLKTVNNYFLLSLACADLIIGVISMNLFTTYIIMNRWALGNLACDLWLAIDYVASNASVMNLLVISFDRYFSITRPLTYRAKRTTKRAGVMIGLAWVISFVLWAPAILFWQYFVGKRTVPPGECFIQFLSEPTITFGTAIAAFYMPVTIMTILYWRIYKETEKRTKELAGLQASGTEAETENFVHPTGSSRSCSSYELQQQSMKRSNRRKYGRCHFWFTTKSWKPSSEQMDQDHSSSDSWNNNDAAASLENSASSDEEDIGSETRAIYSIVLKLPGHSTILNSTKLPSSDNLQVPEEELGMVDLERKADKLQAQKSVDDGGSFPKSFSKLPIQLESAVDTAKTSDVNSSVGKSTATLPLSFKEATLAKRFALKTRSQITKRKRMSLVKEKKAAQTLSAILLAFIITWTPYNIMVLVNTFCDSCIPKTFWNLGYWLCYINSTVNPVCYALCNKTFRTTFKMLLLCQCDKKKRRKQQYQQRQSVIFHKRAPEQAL
# [4] = target: T4, Muscarinic acetylcholine receptor M4 (Homo sapiens, UniProt P08173); assay: Inhibition of [3H](R)-QNB binding to human M4 receptor expressed in A9 L cells; format: cell-based, A9L; summary of the method: as §1
# T4 sequence (P08173 whole entry): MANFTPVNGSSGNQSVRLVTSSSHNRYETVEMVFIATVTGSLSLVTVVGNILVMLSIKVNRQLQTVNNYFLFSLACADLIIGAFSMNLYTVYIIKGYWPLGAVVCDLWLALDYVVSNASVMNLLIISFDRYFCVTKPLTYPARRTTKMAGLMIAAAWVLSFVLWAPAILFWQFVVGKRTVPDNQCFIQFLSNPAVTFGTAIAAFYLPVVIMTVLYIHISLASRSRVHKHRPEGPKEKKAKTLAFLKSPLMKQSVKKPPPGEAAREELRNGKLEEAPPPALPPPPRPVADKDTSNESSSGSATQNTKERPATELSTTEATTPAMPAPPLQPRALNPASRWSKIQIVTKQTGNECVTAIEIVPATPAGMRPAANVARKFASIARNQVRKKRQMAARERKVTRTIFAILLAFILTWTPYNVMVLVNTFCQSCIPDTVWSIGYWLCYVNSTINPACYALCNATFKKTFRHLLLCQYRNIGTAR
# [5] = target: T5, Muscarinic acetylcholine receptor M5 (Homo sapiens, UniProt P08912); assay: Inhibition of [3H](R)-QNB binding to human M5 receptor expressed in A9 L cells; format: cell-based, A9L; summary of the method: as §1
# T5 sequence (P08912 whole entry): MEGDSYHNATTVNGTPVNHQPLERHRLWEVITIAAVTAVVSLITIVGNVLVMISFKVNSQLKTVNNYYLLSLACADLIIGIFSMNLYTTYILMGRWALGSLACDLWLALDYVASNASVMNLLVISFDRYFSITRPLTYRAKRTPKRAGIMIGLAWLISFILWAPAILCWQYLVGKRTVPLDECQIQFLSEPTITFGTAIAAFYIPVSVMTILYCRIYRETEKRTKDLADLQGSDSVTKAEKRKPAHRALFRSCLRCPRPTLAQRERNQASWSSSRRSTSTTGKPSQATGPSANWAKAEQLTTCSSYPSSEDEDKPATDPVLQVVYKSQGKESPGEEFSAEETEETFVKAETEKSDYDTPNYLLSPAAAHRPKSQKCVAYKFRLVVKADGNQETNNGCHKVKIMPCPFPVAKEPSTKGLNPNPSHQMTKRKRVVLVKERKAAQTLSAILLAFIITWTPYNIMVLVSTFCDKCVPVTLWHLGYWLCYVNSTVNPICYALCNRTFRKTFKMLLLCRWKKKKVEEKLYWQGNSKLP
# [6] = target: T1, Muscarinic acetylcholine receptor M1; assay: Agonist activity at human M1 receptor expressed in A9 L cells assessed as stimulation of phosphoinositide hydrolysis; format: functional, cell-based, L929
# [7] = target: T6, Muscarinic acetylcholine receptor M1 (Homo sapiens) (UniProt P11229); assay: Agonist activity at human M1 receptor expressed in A9 L cells assessed as stimulation of phosphoinositide hydrolysis relative to carbachol; format: functional, cell-based; settings: L929
# T6 sequence (whole entry): T1 sequence (P11229 whole entry)
# Summary of the method: (§2)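 A9 L cells stably expressing the receptor, seeded 24 h, labelled overnight with 10 µCi/mL [3H]inositol in inositol-free DMEM; ligands in HBSS with 10 mM LiCl, 20 mM HEPES, 37 °C, 1 h; formic acid extraction, inositol phosphates counted by SPA beads.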
# [8] = target: T3, Muscarinic acetylcholine receptor M3; assay: Agonist activity at human M3 receptor expressed in A9 L cells assessed as stimulation of phosphoinositide hydrolysis relative to carbachol; format: functional, cell-based; settings: L929; summary of the method: as §2
# Target sequence in this assay (P20309 whole entry, looked up): as the sequence (P20309 whole entry) above
# [9] = target: T7, Muscarinic acetylcholine receptor M5 (Homo sapiens) (UniProt P08912); assay: Agonist activity at human M5 receptor expressed in A9 L cells assessed as stimulation of phosphoinositide hydrolysis at 100 uM relative to carbachol; format: functional, cell-based; settings: L929
# T7 sequence (whole entry): T5 sequence (P08912 whole entry)
# [10] = target: T2, Muscarinic acetylcholine receptor M2; assay: Activity at human M2 receptor assessed as inhibition of forskolin-stimulated cAMP accumulation; format: functional
# [11] = target: T8, Muscarinic acetylcholine receptor M2 (Homo sapiens) (UniProt P08172); assay: Activity at human M2 receptor assessed as inhibition of forskolin-stimulated cAMP accumulation relative to carbachol; format: functional
# T8 sequence (whole entry): T2 sequence (P08172 whole entry)
# [12] = target: T4, Muscarinic acetylcholine receptor M4; assay: Activity at human M4 receptor assessed as inhibition of forskolin-stimulated cAMP accumulation; format: functional
# [13] = target: T9, Muscarinic acetylcholine receptor M4 (Homo sapiens) (UniProt P08173); assay: Activity at human M4 receptor assessed as inhibition of forskolin-stimulated cAMP accumulation relative to carbachol; format: functional
# T9 sequence (whole entry): T4 sequence (P08173 whole entry)
# [14] = target: T3, Muscarinic acetylcholine receptor M3; assay: Antagonist activity at human M3 receptor assessed as inhibition of carbachol […]; settings: read-out: pA2 (converted)
# Target sequence in this assay (P20309 whole entry): as the sequence (P20309 whole entry) above
# Rattus norvegicus = assay: Antipsychotic activity in Sprague-Dawley rat assessed as ability to reverse apomorphine effect on prepulse inhibition of the startle response at 1 mg/kg, sc; format: functional, organism-based; parameters: dose 1 mg/kg
# Summary of the method: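 Male Sprague-Dawley rats, 250-300 g, habituated a day before. Drug in water or saline sc (1 mL/kg) 25 min, apomorphine 1.0 mg/kg 5 min pre-test; muscarinic agonists 0.1-3 mg/kg. Session of 15 each pulse-alone (120 dB, 100 ms) and pulse preceded 200 ms by 20 ms prepulse 12 dB above 70 dB background; 12 rats/group; %PPI calculated.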
# [15] = target: T7, Muscarinic acetylcholine receptor M5 (Homo sapiens); assay: Agonist activity at human M5 receptor expressed in A9 L cells assessed as stimulation of phosphoinositide hydrolysis relative to carbachol; format: functional, cell-based; settings: L929; summary of the method: as §2
# [16] = target: T8, Muscarinic acetylcholine receptor M2 (Homo sapiens); assay: Activity at human M2 receptor assessed as inhibition of forskolin-stimulated cAMP accumulation at 1 mM relative to carbachol; format: functional
# [17] = target: T9, Muscarinic acetylcholine receptor M4 (Homo sapiens); assay: Activity at human M4 receptor assessed as inhibition of forskolin-stimulated cAMP accumulation at 1 mM relative to carbachol; format: functional
Compound,Ki [1],Ki [2],Ki [3],Ki [4],Ki [5],EC50 [6],Smax [7],Activity [8],Smax [9],IC50 [10],Imax [11],IC50 [12],Imax [13],Kb [14],Activity (Rattus norvegicus),Smax [15],Activity [15],Imax [16],Imax [17]
COc1nsnc1OCCOCCOCCOCCOCCOc1nsnc1C1=CCCN(C)C1,398 nM,2.51 nM,1580 nM,12.6 nM,100 nM,251 nM,28%,inactive,0.95%,398 nM,98%,398 nM,37%,63.1 nM,–,–,–,–,–
O=C(CCCN1CCC(O)(c2ccc(Cl)cc2)CC1)c1ccc(F)cc1,–,–,–,–,–,–,–,–,–,–,–,–,–,–,Active,–,–,–,–
CN1CCC=C(c2nsnc2OCCOCCOCCOCCO)C1,1000 nM,316 nM,316 nM,794 nM,3980 nM,794 nM,7.9%,inactive,–,7.94 nM,86%,25100 nM,110%,–,–,7.4%,–,–,–
CN1CCN(C2=Nc3cc(Cl)ccc3Nc3ccccc32)CC1,–,–,–,–,–,–,–,–,–,–,–,–,–,–,Active,–,–,–,–
COc1nsnc1OCCOCCOc1nsnc1C1=CCCN(C)C1,794 nM,39.8 nM,50.1 nM,63.1 nM,251 nM,1000 nM,11%,inactive,0.83%,79.4 nM,77%,7940 nM,47%,–,–,–,–,–,–
COc1nsc(OCCCOCCCOCCCOc2nsnc2C2=CCCN(C)C2)n1,63.1 nM,63.1 nM,200 nM,158 nM,251 nM,501 nM,27%,inactive,–,–,inactive,6310 nM,130%,–,–,–,inactive,–,–
Clc1ccc2c(c1)N=C(N1CCNCC1)c1ccccc1N2,–,–,–,–,–,–,–,–,–,–,–,–,–,–,inactive,–,–,–,–
COc1nsnc1OCCCOCCCOCCCOc1nsnc1C1=CCCN(C)C1,100 nM,158 nM,200 nM,158 nM,100 nM,3160 nM,21%,inactive,–,–,–,–,–,–,–,0.6%,–,130%,260%
COc1nsnc1OCCOCCOCCOc1nsnc1C1=CCCN(C)C1,316 nM,39.8 nM,251 nM,79.4 nM,631 nM,794 nM,13%,inactive,1.3%,3160 nM,110%,7940 nM,100%,–,–,–,–,–,–
